Assays:
[1] = Regional brain distribution in rat cortex was determined after 240 min of intravenous administration of the compound; [125I]- is used as radioactive isotope; type: ADME; conditions: in vivo, 4 h
In short: (§1)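 Rats, three per group, injected with 10 μCi tracer in 0.2 mL saline via the femoral vein under ether anesthesia and killed by cardiac excision at the stated time. Cortex (frontal plus occipital), striatum, hippocampus, cerebellum and hypothalamus were dissected, weighed and gamma-counted. Values are % dose/g, calculated by comparison with counts of a 100-fold diluted aliquot of the injected dose.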

[2] = Regional brain distribution in rat striatum was determined after 2 min of intravenous administration of the compound; [125I]- is used as radioactive isotope; type: ADME, tissue-based; conditions: in vivo; in short: as §1
[3] = Distribution ratio in striatum and cerebellum was determined after 240 min of intravenous administration of the compound; [125I]- is used as radioactive isotope; type: ADME, tissue-based; conditions: rat, 4 h
In short: (§2)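 Rats, three per group, given 10 μCi tracer in 0.2 mL saline into the femoral vein under ether anesthesia, then killed by cardiac excision at the stated time. Brain regions were dissected, weighed and counted. Percent dose/g was calculated against a 1% diluted aliquot of the injected dose. The ratio is (region − cerebellum)/cerebellum on a % dose/g basis, with cerebellum as background.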

[4] = Regional brain distribution in rat striatum was determined after 30 min of intravenous administration of the compound; [125I]- is used as radioactive isotope; type: ADME, tissue-based; conditions: in vivo, 0.5 h; in short: as §1
[5] = Distribution ratio in striatum and cerebellum was determined after 2 min of intravenous administration of the compound; [125I]- is used as radioactive isotope; type: ADME, tissue-based; conditions: rat; in short: as §2
[6] = Distribution ratio in striatum and cerebellum was determined after 11 hrs of intravenous administration of the compound; [125I]- is used as radioactive isotope; type: ADME, tissue-based; conditions: rat; in short: as §2
[7] = Distribution ratio in hypothalamus and cerebellum was determined after 30 min of intravenous administration of the compound; [125I]- is used as radioactive isotope; type: ADME, tissue-based; conditions: rat, 0.5 h; in short: as §2
[8] = Distribution ratio in hypothalamus and cerebellum was determined after 60 min of intravenous administration of the compound; [125I]- is used as radioactive isotope; type: ADME, tissue-based; conditions: rat, 1 h; in short: as §2
[9] = Distribution ratio in hypothalamus and cerebellum was determined after 240 min of intravenous administration of the compound; [125I]- is used as radioactive isotope; type: ADME, tissue-based; conditions: rat, 4 h
In short: (§3)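 After femoral-vein injection of 10 μCi [¹²⁵I] tracer in 0.2 mL saline under ether anaesthesia (three rats per group), brain regions were dissected, weighed and counted: cortex (frontal plus occipital), hippocampus, hypothalamus and cerebellum. %dose/g was calculated against a diluted injected-dose standard. Ratio = (region − cerebellum)/cerebellum on a %dose/g basis, with cerebellum as the background region.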

[10] = Regional brain distribution in rat hippocampus was determined after 60 min of intravenous administration of the compound; [125I]- is used as radioactive isotope; type: ADME, tissue-based; conditions: in vivo, 1 h; in short: as §1
[11] = Regional brain distribution in rat striatum was determined after 120 min of intravenous administration of the compound; [125I]- is used as radioactive isotope; type: ADME, tissue-based; conditions: in vivo, 2 h; in short: as §1
[12] = Regional brain distribution in rat striatum was determined after 6 hours of intravenous administration of the compound; [125I]- is used as radioactive isotope; type: ADME, tissue-based; conditions: in vivo; in short: as §1
[13] = Regional brain distribution in rat cerebellum was determined after 11 hours of intravenous administration of the compound; [125I]- is used as radioactive isotope; type: ADME, tissue-based; conditions: in vivo; in short: as §1
[14] = Regional brain distribution in rat hippocampus was determined after 120 min of intravenous administration of the compound; [125I]- is used as radioactive isotope; type: ADME, tissue-based; conditions: in vivo, 2 h; in short: as §1
[15] = Regional brain distribution in rat hippocampus was determined after 6 hours of intravenous administration of the compound; [125I]- is used as radioactive isotope; type: ADME, tissue-based; conditions: in vivo; in short: as §1
[16] = Regional brain distribution in rat hypothalamus was determined after 60 min of intravenous administration of the compound; [125I]- is used as radioactive isotope; type: ADME, tissue-based; conditions: in vivo, 1 h; in short: as §1
[17] = Regional brain distribution in rat hypothalamus was determined after 6 hours of intravenous administration of the compound; [125I]- is used as radioactive isotope; type: ADME, tissue-based; conditions: in vivo; in short: as §1
[18] = Distribution ratio in cortex and cerebellum was determined after 2 min of intravenous administration of the compound; [125I]- is used as radioactive isotope; type: ADME, tissue-based; conditions: rat; in short: as §3
[19] = Biodistribution in rat heart was determined after 2 min of intravenous administration of the compound; [125I]- is used as radioactive isotope; type: ADME, organism-based; conditions: in vivo
In short: (§4)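 Rats under ether anesthesia, three per group, received 10 μCi tracer in 0.2 mL saline into the femoral vein. They were killed by cardiac excision under ether at each time point. Organs were removed, weighed and counted. Percent dose per organ was calculated against a 1%-of-injected-dose standard counted at the same time.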

[20] = Biodistribution in rat thyroid was determined after 120 min of intravenous administration of the compound; [125I]- is used as radioactive isotope; type: ADME, organism-based, Thyroid gland; conditions: in vivo, 2 h
In short: (§5)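 Rats, three per group, under ether anaesthesia, received 10 μCi of [¹²⁵I]-labelled tracer in 0.2 mL saline into the femoral vein. They were killed by cardiac excision under ether at each time point. Organs were removed, weighed and counted. Percent dose per organ was calculated against counts of a 1% aliquot of the injected dose (100-fold diluted) counted at the same time.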

[21] = Biodistribution in rat lung was determined after 120 min of intravenous administration of the compound; [125I]- is used as radioactive isotope; type: ADME, organism-based; conditions: in vivo, 2 h; in short: as §4
[22] = Biodistribution in rat muscle was determined after 2 min of intravenous administration of the compound; [125I]- is used as radioactive isotope; type: ADME, organism-based, Muscle tissue; conditions: in vivo; in short: as §5
[23] = Biodistribution in rat blood was determined after 120 min of intravenous administration of the compound; [125I]- is used as radioactive isotope; type: ADME, organism-based; conditions: in vivo, 2 h; in short: as §4
[24] = Biodistribution in rat blood was determined after 240 min of intravenous administration of the compound; [125I]- is used as radioactive isotope; type: ADME, organism-based; conditions: in vivo, 4 h; in short: as §4
[25] = Biodistribution in rat spleen was determined after 60 min of intravenous administration of the compound; [125I]- is used as radioactive isotope; type: ADME, organism-based; conditions: in vivo, 1 h; in short: as §5
[26] = Biodistribution in rat liver was determined after 240 min of intravenous administration of the compound; [125I]- is used as radioactive isotope; type: ADME, organism-based; conditions: in vivo, 4 h; in short: as §4
[27] = Biodistribution in rat lung was determined after 24 hours of intravenous administration of the compound; [125I]- is used as radioactive isotope; type: ADME, organism-based; conditions: in vivo; in short: as §4
[28] = Biodistribution in rat muscle was determined after 30 min of intravenous administration of the compound; [125I]- is used as radioactive isotope; type: ADME, organism-based, Muscle tissue; conditions: in vivo, 0.5 h; in short: as §5
[29] = Biodistribution in rat muscle was determined after 60 min of intravenous administration of the compound; [125I]- is used as radioactive isotope; type: ADME, organism-based, Muscle tissue; conditions: in vivo, 1 h; in short: as §5
[30] = Biodistribution in rat blood was determined after 24 hours of intravenous administration of the compound; [125I]- is used as radioactive isotope; type: ADME, organism-based; conditions: in vivo; in short: as §4
[31] = Biodistribution in rat heart was determined after 11 hours of intravenous administration of the compound; [125I]- is used as radioactive isotope; type: ADME, organism-based; conditions: in vivo; in short: as §4
[32] = Biodistribution in rat kidney was determined after 120 min of intravenous administration of the compound; [125I]- is used as radioactive isotope; type: ADME, organism-based; conditions: in vivo, 2 h; in short: as §4
[33] = Biodistribution in rat liver was determined after 11 hours of intravenous administration of the compound; [125I]- is used as radioactive isotope; type: ADME, organism-based; conditions: in vivo; in short: as §4
[34] = Regional brain distribution in rat cerebellum was determined after 120 min of intravenous administration of the compound; [125I]- is used as radioactive isotope; type: ADME, tissue-based; conditions: in vivo, 2 h; in short: as §1

Q: Which Dose/g [1] does the source give for `CN(C)Cc1ccccc1Oc1ccc(I)cc1N` here?
A: 0.12%

Q: And the Dose/g [2]?
A: 0.77%

Q: What about the Dose/g [3] of the same molecule?
A: 3.11%

Q: What about the Dose/g [4] of the same molecule?
A: 1.16%

Q: And the Dose/g [5]?
A: 0.01%

Q: What about the Dose/g [6] of the same molecule?
A: 0.14%

Q: What about the Dose/g [7] of the same molecule?
A: 1.06%

Q: What about the Dose/g [8] of the same molecule?
A: 1.92%

Q: And the Dose/g [9]?
A: 4.49%

Q: What about the Dose/g [10] of the same molecule?
A: 0.94%

Q: What about the Dose/g [11] of the same molecule?
A: 0.72%

Q: And the Dose/g [12]?
A: 0.068%

Q: And the Dose/g [13]?
A: 0.01%

Q: And the Dose/g [14]?
A: 0.65%

Q: And the Dose/g [15]?
A: 0.059%

Q: What about the Dose/g [16] of the same molecule?
A: 1.18%

Q: What about the Dose/g [17] of the same molecule?
A: 0.09%

Q: And the Dose/g [18]?
A: 0.56%

Q: And the Dose [19]?
A: 1.51%

Q: And the Dose [20]?
A: 0.96%

Q: What about the Dose [21] of the same molecule?
A: 0.88%

Q: And the Dose [22]?
A: 25.9%

Q: What about the Dose [23] of the same molecule?
A: 3.15%

Q: What about the Dose [24] of the same molecule?
A: 3.12%

Q: What about the Dose [25] of the same molecule?
A: 0.47%

Q: What about the Dose [26] of the same molecule?
A: 3.52%

Q: And the Dose [27]?
A: 0.04%

Q: And the Dose [28]?
A: 18.1%

Q: What about the Dose [29] of the same molecule?
A: 12.9%

Q: What about the Dose [30] of the same molecule?
A: 0.7%

Q: And the Dose [31]?
A: 0.06%

Q: And the Dose [32]?
A: 1.24%

Q: What about the Dose [33] of the same molecule?
A: 2.64%

Q: What about the Dose/g [34] of the same molecule?
A: 0.21%

Source: ChEMBL document CHEMBL1137220, “2-(2-(dimethylaminomethyl)phenoxy)-5-iodophenylamine: an improved serotonin transporter imaging agent” (J Med Chem, 2004)
